pIC50, pKd: −log10 of the molar value. Active and inactive are the calls of the source. No cut-off for these calls is given here.
What was measured:
CNE-2 [1] = experiment: Induction of apoptosis in human CNE-2 cells assessed as necrosis cells level at 100 nM incubated for 12 hrs by Annexin-V/FITC staining based FACS analysis (reference value: 1.45%); assay type: cell-based; settings: cne-2, 12 h, 0.1 µM
CNE-2 [2] = experiment: Induction of apoptosis in human CNE-2 cells overexpressing HSP90 assessed as late apoptosis cells level at 70 nM incubated for 12 hrs by Annexin-V/FITC staining based FACS analysis (reference value: 2.18%); assay type: cell-based; settings: cne-2, 12 h, 0.07 µM
CNE-2 [3] = experiment: Induction of apoptosis in human CNE-2 cells assessed as necrosis cells level at 500 nM incubated for 12 hrs by Annexin-V/FITC staining based FACS analysis (reference value: 1.45%); assay type: cell-based; settings: cne-2, 12 h, 0.5 µM
CNE-2 [4] = experiment: Induction of apoptosis in human CNE-2 cells assessed as necrosis cells level at 70 nM incubated for 12 hrs by Annexin-V/FITC staining based FACS analysis (reference value: 1.49%); assay type: cell-based; settings: cne-2, 12 h, 0.07 µM
CNE-2 [5] = experiment: Induction of apoptosis in human CNE-2 cells assessed as viable cells level at 200 nM incubated for 12 hrs by Annexin-V/FITC staining based FACS analysis (reference value: 96.7%); assay type: cell-based; settings: read-out: Activity
Procedure, shortened: (§1)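 CNE2 cells (RPMI 1640 with 10% FBS) were seeded at 5 × 10⁴ cells per well. After 24 h they were treated with compound in 0.05% DMSO for 12 h. Cells were then washed twice with PBS, pelleted, and stained in binding buffer with Annexin V-FITC and PI for flow cytometry.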

CNE-2 [6] = experiment: Induction of apoptosis in human CNE-2 cells assessed as viable cells level at 20 nM incubated for 12 hrs by Annexin-V/FITC staining based FACS analysis (reference value: 96.7%); assay type: cell-based; settings: read-out: Activity; procedure, shortened: as §1
CNE-2 [7] = experiment: Induction of apoptosis in human CNE-2 cells assessed as viable cells level at 500 nM incubated for 12 hrs by Annexin-V/FITC staining based FACS analysis (reference value: 96.7%); assay type: cell-based; settings: read-out: Activity; procedure, shortened: as §1
CNE-2 [8] = experiment: Induction of apoptosis in human CNE-2 cells assessed as reduction in HER2 protein level at 500 nM incubated for 24 hrs by immunoblot analysis; assay type: functional, cell-based
Procedure, shortened: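 CNE2 cells (RPMI 1640, 10% FBS, 37 °C, 5% CO₂) were incubated with inhibitor for 24 h, then lysed in RIPA buffer on ice for 30 min. Lysates were run on 8–12% SDS-PAGE and transferred to PVDF. Membranes were blocked with 5% milk and probed with primary antibodies overnight, then HRP secondaries. Detection was by chemiluminescence with actin as loading control.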

CNE-2 [9] = experiment: Induction of apoptosis in human CNE-2 cells assessed as Bcl-XL degradation at 70 nM incubated for 24 hrs in presence of HSP90-alpha siRNA by immunoblot analysis; assay type: functional, cell-based
Procedure, shortened: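 CNE2 cells were transiently transfected with Hsp90 siRNA (siHsp90-1 or siHsp90-2) at 150 nM final using Lipofectamine 2000. They were then incubated with inhibitor for 24 h and immunoblotted: RIPA lysis, 8–12% SDS-PAGE, PVDF, overnight primary antibodies, HRP secondaries, chemiluminescence, actin as loading control.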

CNE-2 [10] = experiment: Induction of apoptosis in human CNE-2 cells overexpressing HSP90 assessed as early apoptosis cells level at 70 nM incubated for 12 hrs by Annexin-V/FITC staining based FACS analysis (reference value: 3.1%); assay type: cell-based; settings: cne-2, 12 h, 0.07 µM
CNE-2 [11] = experiment: Induction of apoptosis in human CNE-2 cells assessed as necrosis cells level at 20 nM incubated for 12 hrs by Annexin-V/FITC staining based FACS analysis (reference value: 1.45%); assay type: cell-based; settings: cne-2, 12 h, 0.02 µM
CNE-2 [12] = experiment: Induction of apoptosis in human CNE-2 cells assessed as early apoptosis cells level at 50 nM incubated for 12 hrs by Annexin-V/FITC staining based FACS analysis (reference value: 1.45%); assay type: cell-based; settings: cne-2, 12 h, 0.05 µM
CNE-2 [13] = experiment: Induction of apoptosis in human CNE-2 cells assessed as viable cells level at 100 nM incubated for 12 hrs by Annexin-V/FITC staining based FACS analysis (reference value: 96.7%); assay type: cell-based; settings: read-out: Activity; procedure, shortened: as §1
CNE-2 [14] = experiment: Induction of apoptosis in human CNE-2 cells assessed as early apoptosis cells level at 200 nM incubated for 12 hrs by Annexin-V/FITC staining based FACS analysis (reference value: 1.45%); assay type: cell-based; settings: cne-2, 12 h, 0.2 µM
CNE-2 [15] = experiment: Induction of apoptosis in human CNE-2 cells assessed as late apoptosis cells level at 20 nM incubated for 12 hrs by Annexin-V/FITC staining based FACS analysis (reference value: 1.45%); assay type: cell-based; settings: cne-2, 12 h, 0.02 µM
[16] = Binding affinity to HSP90-alpha L107G mutant (unknown origin) expressed in Escherichia coli BL21 by SPR assay; parameters: species or system Homo sapiens
Procedure, shortened: (§2)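 SPR on a Biacore T200 at 25 °C with running buffer PBST (PBS pH 7.4, 0.005% Tween-20). Protein at 20 μg/mL in 10 mM sodium acetate pH 5.0 was immobilized on a CM5 chip, which was equilibrated overnight in PBST. Inhibitor serially diluted from 10 μM was injected at 30 μL/min with 120 s contact and 120 s dissociation.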

CNE-2 [17] = experiment: Induction of apoptosis in human CNE-2 cells assessed as early apoptosis cells level at 500 nM incubated for 12 hrs by Annexin-V/FITC staining based FACS analysis (reference value: 1.45%); assay type: cell-based; settings: cne-2, 12 h, 0.5 µM
[18] = Binding affinity to HSP90-alpha T184G mutant (unknown origin) expressed in Escherichia coli BL21 by SPR assay; parameters: species or system Homo sapiens; procedure, shortened: as §2
CNE-2 [19] = experiment: Induction of apoptosis in human CNE-2 cells assessed as late apoptosis cells level at 50 nM incubated for 12 hrs by Annexin-V/FITC staining based FACS analysis (reference value: 1.45%); assay type: cell-based; settings: cne-2, 12 h, 0.05 µM
CNE-2 [20] = experiment: Antitumor activity against human CNE-2 cells xenografted in nu/nu mouse assessed as inhibition of tumor growth at 1 mg/kg, po for 32 days; assay type: functional, organism-based; settings: time 32.0 day
[21] = molecular target: T1, Heat shock protein HSP 90-alpha (Homo sapiens, UniProt P07900); experiment: Inhibition of HSP90-alpha (unknown origin) expressed in Escherichia coli BL21 assessed as reduction in ATPase activity in presence of PEP, NADH and ATP by pyruvate kinase/lactic dehydrogenase based coupled enzyme assay
CNE-2 [22] = experiment: Induction of apoptosis in human CNE-2 cells assessed as late apoptosis cells level at 100 nM incubated for 12 hrs by Annexin-V/FITC staining based FACS analysis (reference value: 1.45%); assay type: cell-based; settings: cne-2, 12 h, 0.1 µM
CNE-2 [23] = experiment: Induction of apoptosis in human CNE-2 cells assessed as late apoptosis cells level at 70 nM incubated for 12 hrs by Annexin-V/FITC staining based FACS analysis (reference value: 2.18%); assay type: cell-based; settings: cne-2, 12 h, 0.07 µM
CNE-2 [24] = experiment: Induction of apoptosis in human CNE-2 cells assessed as late apoptosis cells level at 200 nM incubated for 12 hrs by Annexin-V/FITC staining based FACS analysis (reference value: 1.45%); assay type: cell-based; settings: cne-2, 12 h, 0.2 µM
CNE-2 [25] = experiment: Antitumor activity against human CNE-2 cells xenografted in nu/nu mouse assessed as inhibition of tumor growth at 1 mg/kg, ip for 32 days; assay type: functional, organism-based; settings: time 32.0 day
[26] = molecular target: T1, Heat shock protein HSP 90-alpha; experiment: Binding affinity to HSP90-alpha (unknown origin) expressed in Escherichia coli BL21 by SPR assay

## CC(C)(C)c1ccc(Cn2cc(-c3cc(O)c(O)c(O)c3)nn2)cc1
CNE-2 [1]
  Activity: 0.57%
CNE-2 [2]
  Activity: 1.28%
CNE-2 [3]
  Activity: 0.96%
CNE-2 [4]
  Activity: 1.2%
CNE-2 [5]
  viability at 0.2 µM: 75.1%
CNE-2 [6]
  viability at 0.02 µM: 93.6%
CNE-2 [7]
  viability at 0.5 µM: 32%
CNE-2 [8]
  Activity: Active
CNE-2 [9]
  Activity: inactive
CNE-2 [10]
  Activity: 3.96%
CNE-2 [11]
  Activity: 0.17%
CNE-2 [12]
  Activity: 7.17%
CNE-2 [13]
  viability at 0.1 µM: 78.6%
CNE-2 [14]
  Activity: 13%
CNE-2 [15]
  Activity: 2.19%
[16]
  pKd: 4.54
CNE-2 [17]
  Activity: 33.6%
[18]
  pKd: 4.09
CNE-2 [19]
  Activity: 15.3%
CNE-2 [20]
  TGI: Active
[21]
  pIC50: 6.80
CNE-2 [22]
  Activity: 15.6%
CNE-2 [23]
  Activity: 9.56%
CNE-2 [24]
  Activity: 11.6%
CNE-2 [25]
  TGI: Active
[26]
  pKd: 7.20

From ChEMBL document CHEMBL4706684, “Discovering High Potent Hsp90 Inhibitors as Antinasopharyngeal Carcinoma Agents through Fragment Assembling Approach” (J Med Chem, 2021)
